In PMC4183631 (Journal of the American Chemical Society, 2014):
No end group written: not given here.

Key:
[1] = tested on: L. monocytogenes ATCC 19115; assay: Bacterial agglutination assay; type: cell-based, Listeria monocytogenes; conditions: for peptide concentration at which the bacteria were agglutinated: 0–20 μM peptide, 50% MHB pH 7.4, 6 h, OD600
In short: (§1)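 Mid-log bacteria (LB for E. coli, BHI for Listeria), washed, held at OD600 0.25 in 50% MHB pH 7.4. Mixed 9:1 with 10× peptide (50, 100, 200 μM stocks) or water in a cuvette; OD600 read over time. At 6 h, for 20 μM samples, supernatant and agglutinate resuspended in fresh 50% MHB were serially diluted and plated (37 °C; LB agar 15 h, BHI agar 20 h). Three trials; mean ± SD.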

E. coli ATCC 25922 [2] = assay: Bacterial agglutination assay; type: cell-based, Escherichia coli; conditions: for peptide concentration at which the bacteria were agglutinated: 0–20 μM peptide, 50% MHB pH 7.4, 6 h, OD600
In short: as §1

[3] = target: HD6 F29A mutant, oxidized form (human); assay: AUC
bacteria = conditions: cited from earlier work
[4] = Sedimentation velocity analytical ultracentrifugation; type: physicochemical; conditions: lowest possible rotor speed (3000 rpm); white coat on the AUC cell
[5] = tested on: L. monocytogenes ATCC 19115; assay: Antimicrobial activity assay; type: cell-based, Listeria monocytogenes; conditions: 20 μM peptide, AMA buffer (10 mM sodium phosphate, 1% TSB, pH 7.4), 1 h, 37 °C, colony counting; n = 3
In short: (§2)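 Strain grown overnight in BHI (37 °C, 16 h), subcultured 1:100 to OD600 ~0.6, washed twice in AMA buffer, set to OD600 0.5, then diluted 1:500. 9 parts culture to 1 part 10× peptide (200 μM stock) or water control; 1 h, 37 °C, 150 rpm. Tenfold dilutions plated on BHI agar, 20 h, 37 °C; 30–200-colony plates counted. Three trials, ≥2 peptide preparations; mean and standard deviation.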

S. aureus ATCC 25923 = assay: Antimicrobial activity assay; type: cell-based, Staphylococcus aureus; conditions: 20 μM peptide, AMA buffer (10 mM sodium phosphate, 1% TSB, pH 7.4), 1 h, 37 °C, colony counting; n = 3
In short: as §2, with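 “in dextrose-free TSB” for “in BHI”, “OD600 0.6,” for “OD600 0.5,”, “diluted 1:100.” for “diluted 1:500.”, “on TSB” for “on BHI”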

E. coli ATCC 25922 [6] = assay: Antimicrobial activity assay; type: cell-based, Escherichia coli; conditions: 20 μM peptide, AMA buffer (10 mM sodium phosphate, 1% TSB, pH 7.4), 1 h, 37 °C, colony counting; n = 3
In short: as §2, with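 “Cells grown” for “Strain grown”, “in dextrose-free TSB” for “in BHI”, “diluted 1:250.” for “diluted 1:500.”, “on TSB” for “on BHI”, “agar, 15” for “agar, 20”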

[7] = tested on: S. Typhimurium ATCC 14028; assay: Antimicrobial activity assay; type: cell-based, Salmonella enterica serovar Typhimurium; conditions: 20 μM peptide, AMA buffer (10 mM sodium phosphate, 1% TSB, pH 7.4), 1 h, 37 °C, colony counting; n = 3
In short: as §2, with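 “Cells grown” for “Strain grown”, “in dextrose-free TSB” for “in BHI”, “diluted 1:250.” for “diluted 1:500.”, “on TSB” for “on BHI”, “agar, 15” for “agar, 20”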

[8] = 20 μM peptide, 6 h, mean ± SDM, n = 3
[9] = 20 μM peptide, 6 h, bacterium not given
[10] = 20 μM peptide, bacterial culture 10^8 CFU/mL in cuvette

I25T (AFTCHCRRSCYSTEYSYGTCTVMGTNHRFCCL; disulfide (positions not given here); ends not checked; UniProt Q01524 69-100, looked up, variant I25T)
peptide concentration at which the bacteria were agglutinated [1]: ≥ 10 µM
peptide concentration at which the bacteria were agglutinated (E. coli ATCC 25922 [2]): ≥ 10 µM

HD6 F29A mutant, oxidized form (peptide)
stoichiometry N [3]: 2

V22T (AFTCHCRRSCYSTEYSYGTCTTMGINHRFCCL; disulfide (positions not given here); ends not checked; UniProt Q01524 69-100, looked up, variant V22T)
peptide concentration at which the bacteria were agglutinated [1]: ≥ 10 µM
CFU/mL reduction of the supernatant, in words [1, 8]: smaller decrease in CFU/mL for the supernatant
peptide concentration at which the bacteria were agglutinated (E. coli ATCC 25922 [2]): ≥ 10 µM
CFU/mL reduction of the supernatant, in words (E. coli ATCC 25922 [2]; [8]): smaller decrease in CFU/mL for the supernatant

ATCYCRTGRCATRESLSGVCEISGRLYRLCCR (also: bicyclic or more (positions not given here)) [HD5, reference compound]
antibacterial activity in vitro (bacteria): broad-spectrum antibacterial activity

H27W (AFTCHCRRSCYSTEYSYGTCTVMGINWRFCCL; disulfide (positions not given here); ends not checked; UniProt Q01524 69-100, looked up, variant H27W)
peptide concentration at which the bacteria were agglutinated [1]: ≥ 10 µM
peptide concentration at which the bacteria were agglutinated (E. coli ATCC 25922 [2]): ≥ 10 µM

AFTCHCRR-SCYSTEYSYGTCTVMGINHRFCCL (bicyclic or more) [HD6, Human α-defensin 6]
antibacterial activity in vitro (bacteria): negligible antibacterial activity
time within which the peptide sedimented (rapid peptide aggregation) [4]: ≤ 15 min
antibacterial activity [5]: neither HD6 nor the mutants exhibit significant antibacterial activity
antibacterial activity (S. aureus ATCC 25923): neither HD6 nor the mutants exhibit significant antibacterial activity
CFU/mL of the resuspension following agitation [1, 9]: comparable to that of the untreated control
log reduction in CFU/mL of the supernatant relative to the bacteria-only control [1, 9]: ca. 1.3 fold log
time for clumps to sediment to the bottom of the cuvette and clarify the medium [1, 10]: ~2 h
time to bacterial clumping observed by the eye after mixing [1, 10]: ≤ 5 min
antibacterial activity (E. coli ATCC 25922 [6]): neither HD6 nor the mutants exhibit significant antibacterial activity
CFU/mL of the resuspension following agitation (E. coli ATCC 25922 [2]; [9]): comparable to that of the untreated control
log reduction in CFU/mL of the supernatant relative to the bacteria-only control (E. coli ATCC 25922 [2]; [9]): ca. 1.3 fold log
time for clumps to sediment to the bottom of the cuvette and clarify the medium (E. coli ATCC 25922 [2]; [10]): ~2 h
time to bacterial clumping observed by the eye after mixing (E. coli ATCC 25922 [2]; [10]): ≤ 5 min
antibacterial activity [7]: neither HD6 nor the mutants exhibit significant antibacterial activity
